How the values were obtained:
[1] = tested on: Mus musculus; test: Antiinflammatory activity in Kunming mouse assessed as inhibition of xylene-induced ear edema at 50 mg/kg, ip pretreated for 30 mins followed by xylene challenge measured after 30 mins relative to control; format: functional
In short: (§1)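 Xylene-induced ear edema in mice. Compounds were given i.p. at 12.5, 25 or 50 mg/kg. Ibuprofen and indomethacin at 50 mg/kg served as reference drugs. Ear edema weight (mg) is reported as mean ± S.D., and percent inhibition is calculated against the untreated control group.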

[2] = tested on: RAW264.7; test: Cytotoxicity against mouse RAW264.7 cells assessed as reduction in cell viability at 50 ug/ml after 24 hrs by MTT assay; format: cell-based; details: raw264.7, 24 h
[3] = tested on: RAW264.7; test: Cytotoxicity against mouse RAW264.7 cells assessed as reduction in cell viability at 50 ug/ml preincubated for 24 hrs followed by LPS induction measured after 18 hrs by MTT assay; format: cell-based; details: raw264.7, 18 h
[4] = tested on: Mus musculus; test: Antiinflammatory activity in Kunming mouse assessed as inhibition of xylene-induced ear edema at 12.5 mg/kg, ip pretreated for 30 mins followed by xylene challenge measured after 30 mins relative to control; format: functional; in short: as §1
[5] = tested on: RAW264.7; test: Antiinflammatory activity against mouse RAW264.7 cells assessed as decrease in LPS-stimulated IL-6 release after 24 hrs by ELISA; format: functional, cell-based
In short: (§2)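 Mouse RAW 264.7 macrophages were stimulated with LPS in the presence of compound, tested at […]. TNF-α and IL-6 were measured in the culture supernatants by ELISA. Cytokine content is expressed as fold of the control group, with control set at 100%. Values are mean ± S.D. of triplicate experiments.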

[6] = species on record: Mus musculus; test: Inhibition of LPS-induced NFkappaB activation in mouse RAW264.7 cells assessed as reduction p65 phosphorylation at 12.5 to 50 ug/ml preincubated for 24 hrs followed by LPS-stimulation measured after 24 hrs by Western blot method; format: cell-based
In short: (§3)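 NF-κB activation in LPS-stimulated RAW 264.7 cells was assessed by western blot of phosphorylated p65 and IκB levels. Data are means ± SD, compared with the control and LPS groups.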

[7] = biological target: T1, Prostaglandin G/H synthase 2 (Homo sapiens) (UniProt P35354); test: Inhibition of COX-2 (unknown origin) assessed as protein/GADPH ratio at 50 ug/ml relative to control; parameters: scale not given: the % may be the effect or the level left
T1 sequence (whole entry): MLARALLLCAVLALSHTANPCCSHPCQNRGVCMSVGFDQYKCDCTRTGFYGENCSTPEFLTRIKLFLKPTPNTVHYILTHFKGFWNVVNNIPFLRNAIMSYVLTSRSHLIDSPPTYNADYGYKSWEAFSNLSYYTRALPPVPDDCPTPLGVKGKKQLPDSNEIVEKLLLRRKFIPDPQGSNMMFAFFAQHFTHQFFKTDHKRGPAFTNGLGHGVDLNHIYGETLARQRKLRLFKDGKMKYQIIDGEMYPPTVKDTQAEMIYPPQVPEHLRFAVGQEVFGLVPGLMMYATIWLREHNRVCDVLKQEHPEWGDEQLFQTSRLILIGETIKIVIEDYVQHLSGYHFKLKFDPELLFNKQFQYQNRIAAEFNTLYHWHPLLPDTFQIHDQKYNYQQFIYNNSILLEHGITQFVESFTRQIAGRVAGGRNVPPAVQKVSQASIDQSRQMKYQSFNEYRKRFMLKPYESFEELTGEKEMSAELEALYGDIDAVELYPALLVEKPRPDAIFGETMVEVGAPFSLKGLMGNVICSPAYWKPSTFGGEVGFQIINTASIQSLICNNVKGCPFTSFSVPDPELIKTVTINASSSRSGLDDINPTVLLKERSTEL

[8] = biological target: Mitogen-activated protein kinase 3 (Mus musculus) (UniProt Q63844); test: Inhibition of ERK phosphorylation in mouse RAW264.7 cells incubated for 24 hrs followed by LPS-stimulation measured after 24 hrs by Western blot method; format: cell-based
In short: (§4)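 MAPK protein levels were determined by western blot in LPS-stimulated mouse RAW 264.7 cells. Data are means ± SD, compared with the control and LPS groups.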

[9] = tested on: RAW264.7; test: Antiinflammatory activity against mouse RAW264.7 cells assessed as LPS-stimulated IL6 release at 12.5 ug/ml after 24 hrs by ELISA relative to LPS-treated control; format: functional; in short: as §2
[10] = biological target: MAP kinase p38 (Mus musculus) (UniProt P47811+O08911+Q9WUI1+Q9Z1B7); test: Inhibition of p38 phosphorylation in mouse RAW264.7 cells incubated for 24 hrs followed by LPS-stimulation measured after 24 hrs by Western blot method; format: cell-based; in short: as §4
[11] = tested on: RAW264.7; test: Antiinflammatory activity against mouse RAW264.7 cells assessed as decrease in LPS-stimulated TNFalpa release after 24 hrs by ELISA; format: functional, cell-based; in short: as §2
[12] = species on record: Mus musculus; test: Inhibition of NFkappaB in mouse RAW264.7 cells assessed as decrease in LPS-induced degradation of IkappaB preincubated for 24 hrs followed by LPS-stimulation measured after 24 hrs by Western blot method; format: cell-based; in short: as §3
[13] = tested on: Mus musculus; test: Antiinflammatory activity in Kunming mouse assessed as inhibition of xylene-induced ear edema at 25 mg/kg, ip pretreated for 30 mins followed by xylene challenge measured after 30 mins relative to control; format: functional; in short: as §1
[14] = tested on: RAW264.7; test: Antiinflammatory activity against mouse RAW264.7 cells assessed as LPS-stimulated IL6 release at 50 ug/ml after 24 hrs by ELISA relative to LPS-treated control; format: functional; in short: as §2
[15] = tested on: RAW264.7; test: Antiinflammatory activity against mouse RAW264.7 cells assessed as LPS-stimulated IL6 release at 25 ug/ml after 24 hrs by ELISA relative to LPS-treated control; format: functional; in short: as §2
[16] = tested on: RAW264.7; test: Antiinflammatory activity against mouse RAW264.7 cells assessed as LPS-stimulated TNFalpa release at 50 ug/ml after 24 hrs by ELISA relative to LPS-treated control; format: functional; in short: as §2

Sequence of Mitogen-activated protein kinase 3 (Mus musculus) (Q63844 whole entry): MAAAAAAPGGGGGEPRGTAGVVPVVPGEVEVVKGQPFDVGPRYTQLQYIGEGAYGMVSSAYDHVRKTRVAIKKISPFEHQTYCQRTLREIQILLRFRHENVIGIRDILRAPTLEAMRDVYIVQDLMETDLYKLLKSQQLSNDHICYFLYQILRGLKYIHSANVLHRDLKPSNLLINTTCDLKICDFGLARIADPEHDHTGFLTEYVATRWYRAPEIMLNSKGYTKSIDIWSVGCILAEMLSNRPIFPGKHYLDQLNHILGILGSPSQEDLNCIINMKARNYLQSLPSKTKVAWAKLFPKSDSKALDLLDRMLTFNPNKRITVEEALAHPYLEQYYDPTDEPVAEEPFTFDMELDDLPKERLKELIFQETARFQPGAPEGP

Row | Structure (SMILES) | Activity [2] | Activity [3] | further results
1 | COc1ccc2c(c1)c(CC(=O)O)c(C)n2C(=O)c1ccc(Cl)cc1 [INDOMETHACIN] |  |  | inhibition in vivo at 50 mg/kg [1]: 49.4%
2 | c1ccc(Cn2c3cccc4cccc(c43)n3cnnc23)cc1 | Non-Toxic | Non-Toxic | 
3 | CCCCCCCCCCn1c2cccc3cccc(c32)n2cnnc12 | Toxic |  | 
4 | CC(C)Cc1ccc(C(C)C(=O)O)cc1 (configuration not stated) [IBUPROFEN] |  |  | inhibition in vivo at 50 mg/kg [1]: 28.1%
5 | Clc1cccc(Cl)c1Cn1c2cccc3cccc(c32)n2cnnc12 | Non-Toxic | Non-Toxic | 
6 | Clc1cccc(Cn2c3cccc4cccc(c43)n3cnnc23)c1 | Toxic | Toxic | 
7 | Cc1ccc(Cn2c3cccc4cccc(c43)n3cnnc23)cc1 | Toxic |  | 
8 | CCCn1c2cccc3cccc(c32)n2cnnc12 | Toxic |  | 
9 | CCCCCCCCCn1c2cccc3cccc(c32)n2cnnc12 | Toxic |  | 
10 | CCCCCCCCn1c2cccc3cccc(c32)n2cnnc12 | Toxic | Toxic | 
11 | CCCCCCn1c2cccc3cccc(c32)n2cnnc12 | Toxic |  | 
12 | Fc1ccccc1Cn1c2cccc3cccc(c32)n2cnnc12 | Non-Toxic | Non-Toxic | inhibition in vivo at 12.5 mg/kg [4]: 17.2%; Activity [5]: Dose-dependent effect; inhibition [6]: Dose-dependent effect; Activity [7]: 45.2%; inhibition [8]: Dose-dependent effect; Activity [9]: 71.8%; inhibition [10]: Dose-dependent effect; Activity [11]: Dose-dependent effect; inhibition in vivo at 50 mg/kg [1]: 49.3%; inhibition [12]: Dose-dependent effect; inhibition in vivo at 25 mg/kg [13]: 35%; Activity [14]: 47.21%; Activity [15]: 68.23%; Activity [16]: 124.87%
13 | Clc1ccc(Cn2c3cccc4cccc(c43)n3cnnc23)c(Cl)c1 | Non-Toxic | Non-Toxic | 
14 | Clc1ccc(Cn2c3cccc4cccc(c43)n3cnnc23)cc1 | Toxic |  | 
15 | Cc1cccc(Cn2c3cccc4cccc(c43)n3cnnc23)c1 | Non-Toxic | Non-Toxic | inhibition in vivo at 12.5 mg/kg [4]: 15.7%; Activity [5]: Dose-dependent effect; Activity [11]: Dose-dependent effect; inhibition in vivo at 50 mg/kg [1]: 42.9%; inhibition in vivo at 25 mg/kg [13]: 29.8%; Activity [16]: 146.24%
16 | Fc1cccc(Cn2c3cccc4cccc(c43)n3cnnc23)c1 | Non-Toxic | Non-Toxic | 
17 | CCCCn1c2cccc3cccc(c32)n2cnnc12 | Toxic | Toxic | 
18 | FC(F)(F)c1ccc(Cn2c3cccc4cccc(c43)n3cnnc23)cc1 | Toxic |  | 
19 | Fc1ccc(Cn2c3cccc4cccc(c43)n3cnnc23)cc1 | Non-Toxic | Non-Toxic | 
20 | CCCCCn1c2cccc3cccc(c32)n2cnnc12 |  | Non-Toxic | 
21 | Clc1ccccc1Cn1c2cccc3cccc(c32)n2cnnc12 | Non-Toxic | Non-Toxic | 

Source: ChEMBL document CHEMBL4043186, “Design, synthesis, anti-inflammatory activity, and molecular docking studies of perimidine derivatives containing triazole” (Bioorg Med Chem Lett, 2017)
